ChEMBL document CHEMBL1123031, “Adriamycin analogues. rationale, synthesis, and preliminary antitumor evaluation of highly active DNA-nonbinding N-(trifluoroacetyl)adriamycin 14-O-hemiester derivatives” (1985)

Key:
Format in all cases: functional
[1] = test system: Mus musculus; test: In vivo percent increase in life span relative to untreated controls in B6D2F1/J male mice at dose 50 mg/kg
[2] = test system: Mus musculus; test: In vivo antitumor efficacy expressed as number survivors in 60-days out of 7 male mice at dose 60 mg/kg; Value represented as = 5/7
[3] = test system: CCRF-CEM; test: In vitro inhibitory activity against CCRF-CEM cell growth in culture, after 48-h incubation.; settings: Homo sapiens, read-out: ID50 (the source's name)
Method in brief: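 Human lymphoblastic leukemia CCRF-CEM cells grown in culture with drug for 48 h. ID50 is the drug concentration that inhibits culture growth by 50% relative to untreated controls, reported in μM.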

[4] = test system: Mus musculus; test: In vivo percent increase in life span relative to untreated controls in B6D2F1/J male mice at dose 70 mg/kg
[5] = test system: Mus musculus; test: In vivo percent increase in life span relative to untreated controls in B6D2F1/J male mice at dose 40 mg/kg
[6] = test system: Mus musculus; test: In vivo antitumor efficacy expressed as number survivors in 60-days out of 7 male mice at dose 50 mg/kg; Value represented as = 4/7
[7] = test system: Mus musculus; test: In vivo antitumor efficacy expressed as number survivors in 60-days out of 7 male mice at dose 40 mg/kg; Value represented as = 0/7
[8] = test system: Mus musculus; test: In vivo antitumor efficacy expressed as number survivors in 60-days out of 7 male mice at dose 70 mg/kg; Value represented as = 6/7
[9] = test system: Mus musculus; test: In vivo percent increase in life span relative to untreated controls in B6D2F1/J male mice at dose 60 mg/kg
[10] = test system: Mus musculus; test: In vivo antitumor efficacy expressed as number survivors in 60-days out of 7 male mice at dose 50 mg/kg; Value represented as = 1/7
[11] = test system: Mus musculus; test: In vivo antitumor efficacy expressed as number survivors in 60-days out of 7 male mice at dose 40 mg/kg; Value represented as = 3/7
[12] = test system: Mus musculus; test: In vivo antitumor efficacy expressed as number survivors in 60-days out of 7 male mice at dose 60 mg/kg; Value represented as = 7/7
[13] = test system: Mus musculus; test: In vivo antitumor efficacy expressed as number survivors in 60-days out of 7 male mice at dose 60 mg/kg; Value represented as = 6/7
[14] = test system: Mus musculus; test: In vivo antitumor efficacy expressed as number survivors in 60-days out of 7 male mice at dose 40 mg/kg; Value represented as = 6/7
[15] = test system: Mus musculus; test: In vivo antitumor efficacy expressed as number survivors in 60-days out of 7 male mice at dose 70 mg/kg; Value represented as = 7/7
[16] = test system: Mus musculus; test: In vivo antitumor efficacy expressed as number survivors in 60-days out of 7 male mice at dose 50 mg/kg; Value represented as = 5/7
[17] = test system: Mus musculus; test: In vivo antitumor efficacy expressed as number survivors in 60-days out of 7 male mice at dose 50 mg/kg; Value represented as = 0/7
[18] = test system: Mus musculus; test: In vivo antitumor efficacy expressed as number survivors in 60-days out of 7 male mice at dose 60 mg/kg; Value represented as = 1/7
[19] = test system: Mus musculus; test: In vivo antitumor efficacy expressed as number survivors in 60-days out of 7 male mice at dose 70 mg/kg; Value represented as = 1/7
[20] = test system: Mus musculus; test: In vivo antitumor efficacy expressed as number survivors in 60-days out of 7 male mice at dose 30 mg/kg; Value represented as = 0/7
[21] = test system: Mus musculus; test: In vivo antitumor efficacy expressed as number survivors in 60-days out of 7 male mice at dose 50 mg/kg; Value represented as = 2/7
[22] = test system: Mus musculus; test: In vivo antitumor efficacy expressed as number survivors in 60-days out of 7 male mice at dose 40 mg/kg; Value represented as = 1/7
[23] = test system: Mus musculus; test: In vivo antitumor efficacy expressed as number survivors in 60-days out of 7 male mice at dose 70 mg/kg; Value represented as = 4/7
[24] = test system: Mus musculus; test: In vivo percent increase in life span relative to untreated controls in B6D2F1/J male mice at dose 30 mg/kg
[25] = test system: Mus musculus; test: In vivo antitumor efficacy expressed as number survivors in 60-days out of 7 male mice at dose 60 mg/kg; Value represented as = 4/7
[26] = test system: Mus musculus; test: In vivo percent increase in life span relative to untreated controls in B6D2F1/J male mice at dose 1 mg/kg
[27] = test system: Mus musculus; test: In vivo percent increase in life span relative to untreated controls in B6D2F1/J male mice at dose 3 mg/kg
[28] = test system: Mus musculus; test: In vivo antitumor efficacy expressed as number survivors in 60-days out of 7 male mice at dose 3 mg/kg; Value represented as = 0/7
[29] = test system: Mus musculus; test: In vivo antitumor efficacy expressed as number survivors in 60-days out of 7 male mice at dose 4 mg/kg; Value represented as = 0/7
[30] = test system: Mus musculus; test: In vivo antitumor efficacy expressed as number survivors in 60-days out of 7 male mice at dose 5 mg/kg; Value represented as = 0/7
[31] = test system: Mus musculus; test: In vivo antitumor efficacy expressed as number survivors in 60-days out of 7 male mice at dose 2 mg/kg; Value represented as = 0/7
[32] = test system: Mus musculus; test: In vivo antitumor efficacy expressed as number survivors in 60-days out of 7 male mice at dose 1 mg/kg; Value represented as = 0/7
[33] = test system: Mus musculus; test: In vivo percent increase in life span relative to untreated controls in B6D2F1/J male mice at dose 2 mg/kg
[34] = test system: Mus musculus; test: In vivo percent increase in life span relative to untreated controls in B6D2F1/J male mice at dose 4 mg/kg
[35] = test system: Mus musculus; test: In vivo antitumor efficacy expressed as number survivors in 60-days out of 7 male mice at dose 60 mg/kg; Value represented as = 0/7
[36] = test system: Mus musculus; test: In vivo antitumor efficacy expressed as number survivors in 60-days out of 7 male mice at dose 30 mg/kg; Value represented as = 4/7
[37] = test system: Mus musculus; test: In vivo percent increase in life span relative to untreated controls in B6D2F1/J male mice at dose 20 mg/kg
[38] = test system: Mus musculus; test: In vivo antitumor efficacy expressed as number survivors in 60-days out of 7 male mice at dose 20 mg/kg; Value represented as = 3/7

Structure (SMILES) | ILS at 50 mg/kg [1] [%] | Survivors [2] | IC50 [3] [nM] | ILS at 70 mg/kg [4] [%] | ILS at 40 mg/kg [5] [%] | Survivors [7] | ILS at 60 mg/kg [9] [%] | Survivors [16] | ILS at 30 mg/kg [24] [%] | also measured
COc1cccc2c1C(=O)c1c(O)c3c(c(O)c1C2=O)C[C@@](O)(C(=O)COC(=O)CCCCCCCCC(=O)O)C[C@@H]3OC1CC(NC(=O)C(F)(F)F)C(O)C(C)O1 (some centres undefined) | > 445 | 5 | 500 | > 445 | 109 | 0 | > 445 |  |  | Survivors [6]: 4; Survivors [8]: 6
COc1cccc2c1C(=O)c1c(O)c3c(c(O)c1C2=O)C[C@@](O)(C(=O)COC(=O)CCCCCC(=O)O)C[C@@H]3OC1CC(NC(=O)C(F)(F)F)C(O)C(C)O1 (some centres undefined) | 136 |  | 360 | > 445 | 181 |  | > 445 |  |  | Survivors [10]: 1; Survivors [11]: 3; Survivors [8]: 6; Survivors [12]: 7
COc1cccc2c1C(=O)c1c(O)c3c(c(O)c1C2=O)C[C@@](O)(C(=O)COC(=O)CCCCC(=O)O)C[C@@H]3OC1CC(NC(=O)C(F)(F)F)C(O)C(C)O1 (some centres undefined) | > 445 |  | 310 | > 445 | > 445 |  | > 445 | 5 |  | Survivors [13]: 6; Survivors [14]: 6; Survivors [15]: 7
COc1cccc2c1C(=O)c1c(O)c3c(c(O)c1C2=O)C[C@@](O)(C(=O)CO)C[C@@H]3OC1CC(NC(=O)C(F)(F)F)C(O)C(C)O1 (some centres undefined) |  |  | 230 |  |  |  |  |  |  | 
COc1cccc2c1C(=O)c1c(O)c3c(c(O)c1C2=O)C[C@@](O)(C(=O)COC(=O)CC(=O)O)C[C@@H]3OC1CC(NC(=O)C(F)(F)F)C(O)C(C)O1 (some centres undefined) | 109 |  | 330 | 154 | 109 | 0 | 136 |  |  | Survivors [17]: 0; Survivors [18]: 1; Survivors [19]: 1
COc1cccc2c1C(=O)c1c(O)c3c(c(O)c1C2=O)C[C@@](O)(C(=O)COC(=O)CCCC(=O)O)C[C@@H]3OC1CC(NC(=O)C(F)(F)F)C(O)C(C)O1 (some centres undefined) | 172 |  | 280 | > 445 | 109 |  | > 445 |  | 81 | Survivors [20]: 0; Survivors [21]: 2; Survivors [22]: 1; Survivors [23]: 4; Survivors [25]: 4
COc1cccc2c1C(=O)c1c(O)c3c(c(O)c1C2=O)C[C@@](O)(C(=O)CO)C[C@@H]3O[C@H]1C[C@H](N)[C@H](O)[C@H](C)O1 [DOXORUBICIN] |  |  | 50 |  |  |  |  |  |  | ILS at 1 mg/kg [26]: 81%; ILS at 3 mg/kg [27]: 181%; Survivors [28]: 0; Survivors [29]: 0; Survivors [30]: 0; Survivors [31]: 0; Survivors [32]: 0; ILS at 2 mg/kg [33]: 90%; ILS at 4 mg/kg [34]: 63%
COc1cccc2c1C(=O)c1c(O)c3c(c(O)c1C2=O)C[C@@](O)(C(=O)COC(=O)CCC(=O)O)C[C@@H]3OC1CC(NC(=O)C(F)(F)F)C(O)C(C)O1 (some centres undefined) | 118 |  | 300 | 190 | 127 | 0 | 127 |  |  | Survivors [17]: 0; Survivors [35]: 0; Survivors [19]: 1
COc1cccc2c1C(=O)c1c(O)c3c(c(O)c1C2=O)C[C@@](O)(C(=O)COC(=O)CCCCCCCC(=O)O)C[C@@H]3OC1CC(NC(=O)C(F)(F)F)C(O)C(C)O1 (some centres undefined) | > 445 | 5 | 440 | > 445 | 172 |  | > 445 | 5 | 445 | Survivors [15]: 7; Survivors [11]: 3; Survivors [36]: 4
CCCCC(=O)OCC(=O)[C@]1(O)Cc2c(O)c3c(c(O)c2[C@@H](OC2CC(NC(=O)C(F)(F)F)C(O)C(C)O2)C1)C(=O)c1c(OC)cccc1C3=O (some centres undefined) | > 445 | 5 | 240 |  | > 445 |  | > 445 | 5 | > 445 | Survivors [14]: 6; ILS at 20 mg/kg [37]: 281%; Survivors [36]: 4; Survivors [38]: 3
